Data set [1] can be described thus: Cytotoxicity against rat WB344 cells at 100 uM after 24 hrs. It is filed as cell-based. The conditions noted are these: wb344, 24 h. Summed up:
(§1)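 Neutral red uptake: cells in DMEM were grown ~24 h, then given compounds in DMSO for 24 h, then NR-containing medium ([…] as printed) for 3 h. Cells were PBS-washed, fixed 15 min in 0.5% formaldehyde/1% CaCl2, and dye extracted in 1% HOAc/50% EtOH with 20 min shaking. Read at A540 as % of DMSO control; mean of three independent measurements.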

A short description of data set [2]: Cytotoxicity against rat WB344 cells at 25 uM after 24 hrs. As to conditions: wb344, 24 h. It is filed as cell-based. In a few lines:
as §1

Data set [3] can be described thus: Cytotoxicity against rat WB344 cells at 5 uM after 24 hrs. It is filed as cell-based. The conditions noted are these: wb344, 24 h. In a few lines: as §1
For data set [4], the system named is Radical scavenging activity. The data set is described as follows: Antioxidant activity assessed as DPPH radical scavenging activity at 10 uM by TEAC assay. It is filed as functional. Summed up:
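Test solutions of 10 µM in MeOH were mixed 0.2 mL to 1.8 mL with methanolic DPPH at 22 mg/L. Absorbance at 517 nm was read every minute for 5 min, then every 5 min up to 30 min. Activity was followed over time and expressed as Trolox equivalent antioxidant capacity (TEAC).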
For orientation: Loss of DPPH colour is used to gauge radical scavenging.

Data set [5] in a line: Cytotoxicity against rat WB344 cells after 24 hrs. It is filed as cell-based. The conditions noted are these: WB344, 24 h. In a few lines: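 Epithelioid cells were cultured in DMEM ~24 h, exposed 24 h to DMSO-dissolved compounds, then to neutral red for 3 h. After formaldehyde/CaCl2 fixation, dye was extracted in acidified ethanol and read at 540 nm. Inhibition = (1 − T/C) × 100 against control OD540; IC50 taken from dose-response curves.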

One may read the IC50 as the midpoint of a concentration-inhibition curve. Read a high IC50 as lower potency. Turning to `COc1cc([C@@H]2CC(=O)c3c(cc(O)c(C/C=C(\C)CCC=C(C)C)c3O)O2)ccc1O`, the Activity is 2% in data set [1], 73% in data set [2] and 100% in data set [3]. The Trolox equivalent antioxidant capacity (TEAC) in data set [4] was 0.8. In data set [5], this compound had an IC50 of 30.2 µM.
Consider `C=C(C)C(O)CC/C(C)=C/Cc1c(O)cc2c(c1O)C(=O)[C@H](O)[C@@H](c1ccc(O)c(OC)c1)O2` (stereo not given in full), for which the Trolox equivalent antioxidant capacity (TEAC) in data set [4] was determined as 2.
For the compound `CC(C)=CCC/C(C)=C/Cc1c(O)cc2c(c1O)C(=O)C[C@@H](c1ccc(O)cc1)O2` [BONANNIONE A], the Activity in data set [1] is recorded as 9%; in data set [2], 95%; in data set [3], 97%. The Trolox equivalent antioxidant capacity (TEAC) in data set [4] came out at 0.4.
Take `CC(C)=CCC/C(C)=C/Cc1c(O)cc2c(c1O)C(=O)C[C@@H](c1ccc(O)c(O)c1)O2` [NYMPHAEOL A]: the Activity in data set [1] worked out at 2%; in data set [2] it was 57%; in data set [3], 98%. In data set [4], the Trolox equivalent antioxidant capacity (TEAC) came to 5.2. The IC50 in data set [5] was determined as 14.3 µM.

(Values after ChEMBL document CHEMBL1140640, “C-geranyl compounds from Paulownia tomentosa fruits” (J Nat Prod, 2007).)
